Measurements from paper PMC3556220 (Biochimica et biophysica acta, 2012).

Tests used:
BON cells [1] = test: MTT assay of BON cell growth; format: cell-based, human; details: for stimulation of BON cell growth, MTT assay: 24 h incubation, serum-free medium, read at 595 nm, mean of 6 experiments
Method in brief: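 BON cells (5 × 10^3/well) were grown 24 h in DMEM/F12K + 10% FBS, washed with PBS, then exposed 24 h to peptides/hormones in serum-free DMEM/F12K, with or without EGFR inhibitor at 1 μM. MTT (1.2 mM final) was present for the last 3 h. Formazan was dissolved in 0.04 N HCl/isopropanol for 5 min at RT and absorbance read at 595 nm. Mean ± SEM, 6 experiments.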

QGP-1 cells = test: [^3H]-Thymidine uptake, QGP-1 cell growth; format: cell-based, human; details: n = 6; for stimulation of cell growth, [^3H]-Thymidine incorporation: 24 h, serum-free medium, EGFR-dependent
Method in brief: (§1)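 Plating: BON 1.5 × 10^5/well in DMEM/F12K; QGP-1 4 × 10^4/well in RPMI; both with 10% FBS. After 24 h, cells were serum-starved 24 h, then exposed 24 h to peptides/hormones with or without EGFR inhibitor at 1 µM. [3H]-thymidine was present for the final 6 h. Cells were washed in ice-cold PBS, precipitated in 5% TCA (30 min, 4 °C), dissolved in 0.5 N NaOH/0.5% SDS and scintillation-counted. Mean ± SEM, 6 experiments.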

BON cells [2] = details: cited from earlier work; for induction of apoptosis: BON cells
BON cells [3] = test: [^3H]-Thymidine uptake, BON cell growth; format: cell-based, human; details: 24 h incubation, serum-free medium, mean of 6 experiments
Method in brief: as §1

[4] = system: EGFR (Y^1068 phosphorylation); test: Western blot of EGFR Tyr^1068 phosphorylation in BON cells; format: cell-based, human; details: for stimulation of Y^1068 EGFR phosphorylation: Western blot, densitometry; for inhibition of NT-stimulated EGFR Y^1068 phosphorylation by antioxidant: NAC or Tiron pre-treatment (one range for both); for inhibition of Bn-analogue-stimulated EGFR Y^1068 phosphorylation by antioxidant: NAC or Tiron pre-treatment
Method in brief: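 BON cells were stimulated with EGF 16 nM or peptides 1 µM for 30 min or over time courses; inhibitor sets used 1 h stimulation. Lysis was in pH 7.5 Triton/deoxycholate buffer with orthovanadate. Equal protein ran on 4–20% SDS-PAGE onto nitrocellulose. Probes: anti-phospho-EGFR Tyr1068 (1:1000, overnight 4 °C), tubulin loading control, HRP secondary, chemiluminescence on film, band densitometry. Mean ± SEM, 3–4 experiments.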

KRJ-I cells = details: cited from earlier work
[5] = system: progressive metastatic NETs; details: phase II trial, patients with progressive metastatic NETs; cited from earlier work
[6] = system: rat insulinoma cell lines; details: cited from earlier work
HNSCC = details: cited from earlier work; for cell proliferation: HNSCC
BON cells [7] = test: BON cell growth, galanin and CCK/gastrin; format: cell-based, human; details: data not shown
Method in brief: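 BON cells are grown in DMEM/F12K with 10% FBS, then washed and serum-starved, and test compound is added for 24 h. For the MTT read-out, 5×10^3 cells/well get 1.2 mM MTT (final) for the last 3 h, are lysed in 0.04N HCl/isopropanol, and are read at 595 nm. For thymidine uptake, 1.5×10^5 cells/well are starved 24 h and pulsed with [3H]-thymidine for the final 6 h. Samples are TCA-precipitated, solubilised in NaOH/SDS, and scintillation-counted.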

prostate cancer cells = details: cited from earlier work
[8] = system: pancreatic adenocarcinoma cells; details: cited from earlier work
non-endocrine tumors = details: cited from earlier work
[9] = system: non-small-cancer lung cells / lung cancer; details: cited from earlier work
NCH720 cells = details: broncho-pulmonary NET cell line; cited from earlier work

## EGF: Human EGF (Recombinant, E. coli)
BON cells [1]
  stimulation of BON cell growth, MTT assay: 30%
QGP-1 cells
  stimulation of cell growth, [^3H]-Thymidine incorporation: able to stimulate BON cell growth, as well as in QGP-1 cells
BON cells [2]
  growth of BON cells: can stimulate growth of both KRJ-I cells and BON cells
BON cells [2]; previous studies
  stimulation of BON cell proliferation (previous studies): stimulates cell proliferation
BON cells [3]
  growth stimulated, [^3H]-Thymidine assessment: 32%
[4]; 16 nM, 30 min, n = 4
  stimulation of Y^1068 EGFR phosphorylation: significantly stimulated
[4]; EGF
  peak time of Y^1068 EGFR tyrosine phosphorylation: 2 min
[4]; EGF 16 nM, n = 4
  t1/2 of Y^1068 EGFR phosphorylation: 3 min
KRJ-I cells
  growth of KRJ-I cells: can stimulate growth of both KRJ-I cells and BON cells

## COc1cc2ncnc(Nc3ccc(F)c(Cl)c3)c2cc1OCCCN1CCOCC1 [Gefitinib]
BON cells [2]
  induction of apoptosis: induces apoptosis
  BON cell basal proliferation: completely blocks BON cell basal proliferation
[5]
  tumor stabilization: stabilization of the tumors

## epiregulin: epiregulin, an EGFR ligand
[6]
  cell growth: stimulates cell growth

## [DTyr^6, β Ala^11, Phe^13, Nle^14]Bn (6–14) [Bn-analogue]
QGP-1 cells
  stimulation of cell growth, [^3H]-Thymidine incorporation: stimulated cell growth
[4]; 1 μM, 30 min, n = 4
  stimulation of Y^1068 EGFR phosphorylation: significantly stimulated
[4]; 1 μM, n = 4
  maximal increase of EGFR Y^1068 phosphorylation, dose-response: 2.4 fold
[4]; Bn-analogue or NT
  peak time of Y^1068 EGFR tyrosine phosphorylation: 60 min
[4]; time course, 1 μM, 62 min (NT data not shown), n = 4
  increase of EGFR phosphorylation at 62 min: 3.4 fold

## O=S(=O)(O)c1cc(O)c(O)c(S(=O)(=O)O)c1 [Tiron]
[4]; NT 1 μM, 1 h, n = 3
  inhibition of NT-stimulated EGFR Y^1068 phosphorylation by antioxidant: 37–45%
[4]; Bn-analogue 1 μM, 1 h, n = 3
  inhibition of Bn-analogue-stimulated EGFR Y^1068 phosphorylation by antioxidant: 85%

## TGFα: TGFα, BioVision
BON cells [1]
  stimulation of BON cell growth, MTT assay: 40%
QGP-1 cells
  stimulation of cell growth, [^3H]-Thymidine incorporation: stimulated cell growth
BON cells [3]
  growth stimulated, [^3H]-Thymidine assessment: 42%
[4]; 3.6 nM, 30 min, n = 4
  stimulation of Y^1068 EGFR phosphorylation: significantly stimulated
KRJ-I cells
  growth of KRJ-I cells: increase cell growth

## TGFβ
KRJ-I cells
  growth of KRJ-I cells: increase cell growth

## bradykinin (RPPGFSPFR; Bradykinin; UniProt P01042 381-389, looked up)
QGP-1 cells
  stimulation of cell growth, [^3H]-Thymidine incorporation: able to stimulate BON cell growth, as well as in QGP-1 cells
[4]; 1 μM, 30 min, n = 4
  stimulation of Y^1068 EGFR phosphorylation: significantly stimulated
HNSCC; through its B2 receptor
  growth of HNSCC: stimulates growth of HNSCC

## galanin (GWTLNSAGYLLGPHAVGNHRSFSDKNGLTS; Galanin; UniProt P22466 33-62, looked up)
BON cells [7]
  effect on cell growth: did not exert any effect on cell growth

## neurotensin [NT]
QGP-1 cells
  stimulation of cell growth, [^3H]-Thymidine incorporation: stimulated cell growth
[4]; 1 μM, 30 min, n = 4
  stimulation of Y^1068 EGFR phosphorylation: significantly stimulated
[4]; 1 μM, n = 4
  maximal increase of EGFR Y^1068 phosphorylation, dose-response: 2.6 fold
[4]; Bn-analogue or NT
  peak time of Y^1068 EGFR tyrosine phosphorylation: 60 min
Prostate cancer cells
  cell growth: stimulate cell growth
[8]
  cell growth: stimulate cell growth

## COc1cc2ncnc(Nc3cccc(Br)c3)c2cc1OC [PD153035]
non-endocrine tumors
  inhibition of cell growth stimulated by various GI hormones/neurotransmitters: able to inhibit cell growth

## CC(=O)N[C@@H](CS)C(=O)O [N-acetylcysteine]
[4]; NT 1 μM, 1 h, n = 3
  inhibition of NT-stimulated EGFR Y^1068 phosphorylation by antioxidant: 37–45%
[4]; Bn-analogue 1 μM, 1 h, n = 3
  inhibition of Bn-analogue-stimulated EGFR Y^1068 phosphorylation by antioxidant: 85%

## NMB: stimulates cell proliferation in non-small-cancer lung cells
[9]
  cell proliferation: stimulate cell proliferation
HNSCC
  cell proliferation: stimulate cell proliferation

## COc1cc2ncnc(Nc3cccc(Cl)c3)c2cc1OC [AG1478]
non-endocrine tumors
  inhibition of cell growth stimulated by various GI hormones/neurotransmitters: able to inhibit cell growth
BON cells [1]; BON cells, AG1478 1 μM pre-treatment, 24 h, n = 6
  inhibition of growth stimulated by each GI hormone, EGF or TGFα, MTT assay: completely inhibited
QGP-1 cells; AG1478 1 μM pre-treatment, [^3H]-Thymidine uptake
  inhibition of the increase of cell growth induced by the GI hormones: blocked the increase of cell growth
BON cells [2]
  induction of apoptosis: induces apoptosis
  BON cell basal proliferation: completely blocks BON cell basal proliferation
[4]; AG1478 1 μM, stimulant Bn-analogue, 30 min, n = 4
  inhibition of Bn-analogue-stimulated Y^1068 EGFR phosphorylation: inhibited completely
[4]; AG1478 1 μM, stimulant EGF, 30 min, n = 4
  inhibition of EGF-stimulated Y^1068 EGFR phosphorylation: 88%
[4]; AG1478 1 μM, stimulant NT, 30 min, n = 4
  inhibition of NT-stimulated Y^1068 EGFR phosphorylation: inhibited completely

## NCCc1c[nH]c2ccc(O)cc12 [serotonin]
NCH720 cells
  cell proliferation: stimulates cell proliferation
KRJ-I cells
  cell proliferation of KRJ-I: stimulates cell proliferation

## CN(C)CCCn1cc(C2=C(c3c[nH]c4ccccc34)C(=O)NC2=O)c2ccccc21 [GF 109203X]
[4]; GF 109203X pre-treatment, NT 1 μM, 1 h, n = 3
  inhibition of NT-stimulated EGFR Y^1068 phosphorylation by PKC inhibitor: 77%

## bombesin
[9]
  cell proliferation: stimulate cell proliferation
HNSCC
  cell proliferation: stimulate cell proliferation

## Nc1ncnc2c1cnn2-c1ccccc1 [PP3]
[4]; inhibitor 10 μM, Bn-analogue 1 μM, 1 h, n = 4
  reduction of Bn-analogue-stimulated Y^1068 EGFR phosphorylation: but not PP3, an inactive PP2 analogue
[4]; inhibitor 10 μM, NT 1 μM, 1 h, n = 4
  reduction of NT-stimulated Y^1068 EGFR phosphorylation: but not PP3, an inactive PP2 analogue

## CNC(=O)[C@H](Cc1c[nH]c2ccccc12)NC(=O)[C@@H](CC(=O)NO)CC(C)C [GM 6001]
[4]; GM 6001 pre-treatment, Bn-analogue 1 μM, 1 h, n = 3
  reduction of Bn-analogue-stimulated EGFR Y^1068 phosphorylation by MMP inhibitor: 75%
[4]; GM 6001 pre-treatment, NT 1 μM, 1 h, n = 3
  reduction of NT-stimulated EGFR Y^1068 phosphorylation by MMP inhibitor: 60%
